How the values were obtained:
BV-2 = assay: Anti-inflammatory in mouse BV2 cells assessed as inhibition of LPS-induced nitric oxide production pre-incubated before LPS challenge for 24 hrs by Griess reagent based assay; format: functional, cell-based
How it was run: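 BV2 microglia seeded at 4 × 10^4 cells/well, treated with or without graded compound concentrations, then stimulated with LPS (100 ng/mL) for 24 h. Nitrite in the medium was measured with Griess reagent (0.1% N-1-naphthylethylenediamine dihydrochloride, 1% sulfanilamide, 5% phosphoric acid), 1:1 with supernatant for 10 min, A570. Quantified against a sodium nitrite standard. IC50 = concentration giving 50% inhibition of NO production.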

[1] = Cytotoxicity in mouse BV2 cells assessed as cell viability at 20 uM incubated for 24 hrs by MTT assay relative to untreated control; format: cell-based, BV-2; details: read-out: Activity
How it was run: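 BV2 cells in the LPS-stimulated NO assay (LPS 100 ng/mL, 24 h) were exposed to 20 μM compound. Viability was read by MTT assay and expressed as percent. Mean ± SD of three independent experiments.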

SK-OV-3 = assay: Cytotoxicity against human SKOV3 cells assessed as inhibition of cell growth by SRB assay; format: functional, cell-based
How it was run: (§1)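 Human tumour lines A549, SK-OV-3, SK-MEL-2 and HCT15 (from ATCC) were tested by sulforhodamine B assay. IC50 is the concentration giving 50% inhibition of cell growth. Cisplatin served as positive control.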

[2] = Cytotoxicity in rat C6 cells assessed as cell viability at 20 uM incubated for 24 hrs by MTT assay relative to untreated control; format: cell-based; details: read-out: Activity
How it was run: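 C6 glioma cells were seeded at 1 × 10^5 cells/well. After 24 h, medium was switched to serum-free DMEM and compounds were added at 20 μM for 24 h. Viability was read by MTT and expressed as % of untreated cells. Values are means ± SD of three independent experiments.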

C6 = assay: Neuroprotective activity in rat C6 cells assessed as induction of nerve growth factor secretion at 20 uM incubated for 24 hrs by ELISA method relative to untreated control; format: functional
How it was run: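 C6 glioma cells seeded at 1 × 10^5 cells/well and cultured 24 h. They were then switched to serum-free DMEM with compound at 20 μM for a further 24 h. NGF secreted into the conditioned medium was quantified by ELISA and expressed as percent of untreated control (100%). Mean ± SD of three independent experiments.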

SK-MEL-2 = assay: Cytotoxicity against human SK-MEL-2 cells assessed as inhibition of cell growth by SRB assay; format: functional, cell-based; how it was run: as §1
A549 = assay: Cytotoxicity against human A549 cells assessed as inhibition of cell growth by SRB assay; format: functional, cell-based; how it was run: as §1
HCT-15 = assay: Cytotoxicity against human HCT15 cells assessed as inhibition of cell growth by SRB assay; format: functional, cell-based; how it was run: as §1

| SMILES | IC50 (BV-2) [µM] | viability at 24 h, 20 µM [1] [%] | IC50 (SK-OV-3) [µM] | viability at 24 h, 20 µM [2] [%] | Activity (C6) [%] | IC50 (SK-MEL-2) [µM] | IC50 (A549) [µM] | IC50 (HCT-15) [µM] |
| --- | --- | --- | --- | --- | --- | --- | --- | --- |
| CC1(C)CC[C@]2(C(=O)O)CC[C@]3(C)C(=CC[C@@H]4[C@@]5(C)C[C@@H](O)[C@H](O)C(C)(C)[C@@H]5CC[C@]43C)[C@@H]2C1 [MASLINIC ACID] | 17.8 | 30.4 |  |  |  |  |  |  |
| CNC(=N)NCCC[C@H](N)C(=O)O [TILARGININE] | 21.8 | 114 |  |  |  |  |  |  |
| C=C(C)[C@@H]1CC[C@]2(C(=O)O)CC[C@]3(C)[C@H](CC[C@@H]4[C@@]5(C)CC[C@H](OC(=O)/C=C/c6ccc(O)c(O)c6)C(C)(C)[C@@H]5CC[C@]43C)[C@@H]12 |  |  | > 10 | 95 | 355.7 | > 10 | 9.9 | > 10 |
| C[C@@H]1CC[C@]2(C(=O)O)CC[C@]3(C)C(=CC[C@@H]4[C@@]5(C)C[C@@H](O)[C@H](O)C(C)(C)[C@@H]5CC[C@]43C)[C@@H]2[C@]1(C)O [TOMENTIC ACID] |  |  |  | 100 | 167.4 |  |  |  |
| C=C(C)[C@@H]1CC[C@]2(C(=O)O)CC[C@]3(C)[C@H](CC[C@@H]4[C@@]5(C)C[C@@H](O)[C@H](O)C(C)(C)[C@@H]5CC[C@]43C)[C@@H]12 [ALPHITOLIC ACID] | 14.5 | 71 |  |  |  |  |  |  |
| C=C(C)[C@@H]1CC[C@]2(CO)CC[C@]3(C)[C@H](CC[C@@H]4[C@@]5(C)CC[C@H](OC(=O)/C=C/c6ccc(O)c(O)c6)C(C)(C)[C@@H]5CC[C@]43C)[C@@H]12 |  |  | 9 |  |  | 2.9 | > 10 | > 10 |
| CCCCC/C=C/C(=O)CCc1ccc(O)c(OC)c1 [SHOGAOL] |  |  |  | 126 | 168.6 |  |  |  |
| CC1(C)CC[C@]2(C(=O)O)CC[C@]3(C)C(=CC[C@@H]4[C@@]5(C)C[C@@H](O)[C@@H](O)C(C)(C)[C@@H]5CC[C@]43C)[C@@H]2C1 | 21.6 | 87 |  |  |  |  |  |  |
| COc1cc(/C=C\C(=O)O[C@H]2[C@H](O)C[C@]3(C)[C@H]4CC=C5[C@H]6[C@](C(=O)O)(CC[C@@H](C)[C@@]6(C)O)CC[C@@]5(C)[C@]4(C)CC[C@H]3C2(C)C)ccc1O | 37.1 | 111 |  |  |  |  |  |  |
| C=C(C)[C@@H]1CC[C@]2(C(=O)O)CC[C@]3(C)[C@H](CC[C@@H]4[C@@]5(C)CC[C@H](OC(=O)/C=C\c6ccc(O)c(O)c6)C(C)(C)[C@@H]5CC[C@]43C)[C@@H]12 | 13.4 | 35.3 | 7.5 |  |  | 6.7 | 0.9 | 3.8 |
| C=C(C)[C@@H]1CC[C@]2(CO)CC[C@]3(C)[C@H](CC[C@@H]4[C@@]5(C)CC[C@H](OC(=O)/C=C\c6ccc(O)c(O)c6)C(C)(C)[C@@H]5CC[C@]43C)[C@@H]12 |  |  | 8.4 |  |  | 2 | > 10 | > 10 |
| C=C(C)[C@@H]1CC[C@]2(C(=O)O)CC[C@]3(C)[C@H](CC[C@@H]4[C@@]5(C)CC[C@H](O)C(C)(C)[C@@H]5CC[C@]43C)[C@@H]12 [BETULINIC ACID] | 4.5 | 59.6 | > 10 | 77.3 | 177.6 | > 10 | 3.1 | 8.7 |
| C=C(C)[C@@H]1CC[C@]2(CO)CC[C@]3(C)[C@H](CC[C@@H]4[C@@]5(C)CC[C@H](O)[C@](C)(CO)[C@@H]5CC[C@]43C)[C@@H]12 [ILEKUDINOL C] | 25.5 | 88 | > 10 |  |  | > 10 | 5.1 | > 10 |
| C[C@H]1[C@H](C)CC[C@]2(C(=O)O)CC[C@]3(C)C(=CC[C@@H]4[C@@]5(C)C[C@@H](O)[C@H](O)C(C)(C)[C@@H]5CC[C@]43C)[C@H]12 [COROSOLIC ACID] | 47.1 | 100 |  |  |  |  |  |  |
